Assay results pooled from the literature.
Lines come from different studies, so protocols differ. ≈ marks a conversion by molar mass, not a printed value.

| Compound | tested on | test | system | conditions | endpoint | result |
| --- | --- | --- | --- | --- | --- | --- |
| O=[N+]([O-])c1ccc(NCCCCN=C=S)c2nonc12 | T47D | cell growth or viability, MTT |  | 24 h | IC50 | 2.8 µM |
| NNC(=O)c1ccncc1 | Mycobacteroides abscessus | microbial growth, broth dilution |  |  | MIC90 | > 500 µg/mL |
| C#CCCCCCC(=O)NCc1c(O)c(=O)cc(C)n1C | Pseudomonas aeruginosa | microbial growth | PAO1 |  | IC50 | > 100 µM |
| NCC[C@H](O)C(=O)N[C@@H]1C[C@H](N)[C@@H](O[C@H]2O[C@H](CN)[C@@H](O)[C@H](O)[C@H]2O)[C@H](O)[C@H]1O[C@H]1O[C@H](CO)[C@@H](O)[C@H](N)[C@H]1O | Mycobacteroides abscessus | microbial growth, broth dilution |  |  | MIC90 | 3.4 µg/mL (≈ 5.81 µM) |
| Cc1cc(=O)oc2cc(OCCCC[Se]C#N)ccc12 | T47D | cell growth or viability, SRB |  |  | GI50 | 2.2 µM |
| C#CCCCCC(=O)NCc1cc(=O)c(O)c(CNC(=O)CCCCCC)n1C | Pseudomonas aeruginosa | microbial growth | PAO1 |  | IC50 | > 100 µM |
| C[C@@H](N)[C@H](O)CCCCCCCC(=O)CCCCCCCCCCCCCC[C@@H](O[C@@H]1O[C@H](CO)[C@H](O)[C@H](O)[C@H]1O)[C@@H](C)N | Pseudomonas aeruginosa | microbial growth, resazurin | ATCC27853 | 50 µM | inhibition | 99% |
| O=c1c2ccccc2[se]n1-c1ccccc1 | Zika virus | viral replication |  | 48 h | IC50 | 7.4 µM |
| N#C[Se]CCCCOc1ccc2c(-c3ccccc3)cc(=O)oc2c1 | T47D | cell growth or viability, SRB |  |  | GI50 | 26 µM |
| C#CCCC1(CCC(=O)NCc2cc(=O)c(O)c(CNC(=O)CCCCCC)n2C)N=N1 | Pseudomonas aeruginosa | microbial growth | PAO1 |  | IC50 | > 100 µM |
| N.N.[Cl][Pt][Cl] | SU-DHL-2 | cell growth or viability, ATP luminescence |  | 72 h | IC50 | 0.56 µM |
| Cc1c(Cl)c(=O)oc2cc(OCCCC[Se]C#N)ccc12 | MIA PaCa-2 | cell growth or viability, SRB |  |  | GI50 | 13 µM |
| C[C@@H]1C[C@@H]([C@H](O)CC2CC(=O)NC(=O)C2)C(=O)[C@@H](C)C1 | Pseudomonas aeruginosa | microbial growth, broth dilution | ATCC27 ATCC27853 |  | MIC | 16 µg/mL (≈ 56.9 µM) |
